Tests used:
[1] = target: Muscarinic acetylcholine receptor; test: Binding activity to muscarinic acetylcholine receptor in rat heart, assayed using [3H]QNB as a radioligand in the presence of Gpp(NH)p.
Method in brief: (§1)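 Male Wistar rat heart ventricles flushed, minced, Polytron-homogenized in 10 mM Na/K phosphate pH 7.4, spun 48000 g 15 min 4 °C, resuspended, gauze-filtered, diluted 1:750, 0.15-0.2 mg protein/2.0 mL. 10 μM Gpp(NH)p added to homogenate for line 3. Competitor 10^-12 to 10^-3 M. 10 μM atropine nonspecific. Filtration, scintillation counting. Ki from one-site fit.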

[2] = target: Muscarinic acetylcholine receptor; test: Binding activity to the muscarinic acetylcholine receptor in rat cortex, assayed using [3H]CD as a radioligand.; format: tissue-based
Method in brief: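 Male Wistar rat cerebral cortex homogenate in 10 mM Na/K phosphate pH 7.4, diluted 1:300 (wet wt/v), ~0.75 mg protein per 2.0 mL. 1 nM radioligand (55.5 Ci/mmol), prepared fresh in buffer. Competitor 10^-12 to 10^-3 M. Nonspecific binding with 10 μM atropine. Rapid filtration on PEI-treated filters, scintillation counting. Apparent Ki by one-site competitive nonlinear regression.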

[3] = target: T1, Muscarinic acetylcholine receptor M2 (Rattus norvegicus) (UniProt P10980); test: Muscarinic 2 receptor agonistic activity was determined as the selectivity ratio of Ki against [3H]QNB+ Gpp(NH)p to that of [3H]QNB; format: functional
T1 sequence (whole entry): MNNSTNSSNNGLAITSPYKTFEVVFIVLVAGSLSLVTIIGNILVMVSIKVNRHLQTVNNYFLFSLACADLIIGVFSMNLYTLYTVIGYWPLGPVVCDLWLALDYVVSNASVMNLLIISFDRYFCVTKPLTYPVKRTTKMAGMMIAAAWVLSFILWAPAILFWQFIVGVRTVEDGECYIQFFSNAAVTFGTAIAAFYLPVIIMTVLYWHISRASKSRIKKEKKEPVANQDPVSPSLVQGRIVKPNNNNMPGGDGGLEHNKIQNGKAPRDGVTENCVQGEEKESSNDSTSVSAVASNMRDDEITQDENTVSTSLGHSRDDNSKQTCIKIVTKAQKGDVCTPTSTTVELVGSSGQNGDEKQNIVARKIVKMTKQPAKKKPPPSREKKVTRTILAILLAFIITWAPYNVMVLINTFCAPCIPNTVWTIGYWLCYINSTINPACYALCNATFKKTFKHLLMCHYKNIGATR

[4] = target: Muscarinic receptor M1 and M2 (Rattus norvegicus) (UniProt P08482+P10980); test: The agonist ratio as the ratio of Ki against [3H]QNB to that of [3H]-CD; format: functional
[5] = target: Muscarinic acetylcholine receptor; test: (§2) Binding activity against Muscarinic acetylcholine receptor in rat cortex, using [3H]QNB as a radioligand.; format: tissue-based
Method in brief: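 Competitor at final 10^-12 to 10^-3 M. 10 μM atropine defines nonspecific binding. Filtration on PEI-soaked GF/B filters, scintillation counting. Apparent Ki from one-site competitive nonlinear fit.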

[6] = target: Muscarinic acetylcholine receptor; test: Binding activity to muscarinic acetylcholine receptor in rat heart, assayed using [3H]-QNB as a radioligand.; method in brief: as §1
[7] = target: T2, Muscarinic acetylcholine receptor M1 (Rattus norvegicus) (UniProt P08482); test: Muscarinic 1 receptor agonistic activity as the selectivity ratio of Ki against [3H]-QNB to that of [3H]PZ; format: functional
T2 sequence (whole entry): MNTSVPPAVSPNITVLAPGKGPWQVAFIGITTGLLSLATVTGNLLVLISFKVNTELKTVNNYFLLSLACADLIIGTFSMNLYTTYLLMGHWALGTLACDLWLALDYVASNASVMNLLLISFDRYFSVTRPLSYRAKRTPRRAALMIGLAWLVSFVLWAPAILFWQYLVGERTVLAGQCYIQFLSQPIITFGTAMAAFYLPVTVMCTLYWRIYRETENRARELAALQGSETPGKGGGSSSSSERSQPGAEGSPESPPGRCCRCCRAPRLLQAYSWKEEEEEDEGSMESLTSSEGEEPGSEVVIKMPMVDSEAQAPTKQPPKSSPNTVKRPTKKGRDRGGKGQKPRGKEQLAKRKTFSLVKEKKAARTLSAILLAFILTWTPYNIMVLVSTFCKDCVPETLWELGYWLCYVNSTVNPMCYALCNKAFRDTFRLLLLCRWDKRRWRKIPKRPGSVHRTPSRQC

[8] = target: T2, Muscarinic acetylcholine receptor M1 (Rattus norvegicus); test: Muscarinic 1 receptor agonistic activity as the selectivity ratio of Ki against [3H]-QNB+ Gpp(NH)p to that of [3H]PZ; format: functional
[9] = target: Muscarinic acetylcholine receptor; test: Binding activity to the muscarinic acetylcholine receptor in rat cortex, assayed using [3H]PZ as a radioligand.; format: tissue-based
Method in brief: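 Rat (male Wistar, 200-250 g) cortex homogenized in ice-cold Na/K phosphate buffer pH 7.4, diluted 1:400, ~0.55 mg protein per 2.0 mL. 0.1 nM radioligand (84.1 Ci/mmol), made fresh just before use. Unlabeled competitor at final 10^-12 to 10^-3 M. 10 μM atropine for nonspecific. Filtered, counted by liquid scintillation. One-site competitive fit gives apparent Ki.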

[10] = target: Muscarinic acetylcholine receptor; test: as §2; format: tissue-based; remark: listed apart in the source
Method in brief: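 Radioligand 250 pM (30.0 Ci/mmol). Competitor at final 10^-12 to 10^-3 M. 10 μM atropine defines nonspecific binding. Filtration on PEI-soaked GF/B filters, scintillation counting. Apparent Ki from one-site competitive nonlinear fit.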

Structure (SMILES) | Ki [1] [µM] | Ki [2] [µM] | Ratio [3] | Ratio [4] | Ki [5] [µM] | Ki [6] [µM] | Ratio [7] | Ratio [8] | Ki [9] [µM] | Ki [10] [µM]
CN(C)CC#C[C@@H]1CCCN1C(=O)OC(C)(C)C | 14.1 | 3.3 | 1.1 | 3.5 | 11.4 | 13.4 | 1.5 | 1.6 | 9.04 | 
CC(=O)N1CCC[C@@H]1C#CCN1CCCC1.Cl | 1.63 | 0.45 | 2.7 | 1 | 0.43 | 0.61 | 3.6 | 9.6 | 0.17 | 
CN(C)CC#C[C@@H]1CCCN1.Cl.Cl | 19.1 | 37.35 | 1 | 0.2 |  | 20 | 1.5 | 1.4 | 13.2 | 8.5
CS(=O)(=O)N1CCC[C@@H]1C#CCN1CCCC1.Cl | 13.4 | 1.98 | 2.3 | 1 | 1.92 | 5.91 | 1.4 | 3.3 | 4.11 | 
CCOC(=O)N1CCC[C@H]1C#CCN1CCCC1 | 1 | 0.61 | 1.2 | 0.5 | 0.31 | 0.85 | 8.5 | 10 | 0.1 | 
Cl.O=C(N1CCC[C@H]1C#CCN1CCCC1)C(F)(F)F | 8.86 | 2.22 | 1.4 | 1.6 | 3.45 | 6.4 | 2.1 | 2.9 | 3.1 | 
C(#C[C@H]1CCCN1)CN1CCCC1.Cl.Cl | 19.6 | 1.28 | 1.5 | 2.5 | 3.22 | 12.9 | 2 | 3 | 6.5 | 
CC(=O)N1CCC[C@@H]1C#CC[N+](C)(C)C | 5.47 | 0.11 | 2.6 | 20.3 | 2.23 | 2.07 | 1.3 | 3.4 | 1.63 | 
CCOC(=O)N1CCC[C@@H]1C#CCN1CCCC1 | 1.04 | 0.51 | 1.1 | 2.3 | 1.16 | 0.94 | 4.9 | 5.5 | 0.19 | 
O=C1CCCN1CC#CCN1CCCC1 [OXOTREMORINE] | 0.14 | 0.0005 | 35 | 120 | 0.06 | 0.004 | 0.03 | 1 | 0.14 | 
CC(=O)N1CCC[C@@H]1C#CCN(C)C | 42.4 | 1.65 | 3.6 | 8.4 | 13.8 | 11.8 | 2.2 | 8.1 | 5.25 | 
CC(C)(C)OC(=O)N1CCC[C@H]1C#CCN1CCCC1 | 0.9 | 0.33 | 6.9 | 3 | 0.98 | 0.13 | 1.9 | 13 | 0.07 | 
CN(C)CC#C[C@H]1CCCN1C(=O)OC(C)(C)C | 19.6 | 0.25 | 3.8 | 12.8 | 3.2 | 5.16 | 0.9 | 3.5 | 5.6 | 
CS(=O)(=O)N1CCC[C@H]1C#CCN1CCCC1.Cl | 15.1 | 3.92 | 1.6 | 0.8 | 3.02 | 9.19 | 1.5 | 2.5 | 6.05 | 

Next, values leading:

Ki [1] [µM] | Ki [2] [µM] | Ratio [3] | Ratio [4] | Ki [5] [µM] | Ki [6] [µM] | Ratio [7] | Ratio [8] | Ki [9] [µM] | Ki [10] [µM] | Structure (SMILES)
5.06 | 0.53 | 1.7 | 1.5 | 0.81 | 2.94 | 1.8 | 3.2 | 1.59 |  | COC(=O)N1CCC[C@@H]1C#CCN1CCCC1
47.1 | 4.15 | 2.9 | 5 |  | 16.4 | 1.2 | 3.4 | 13.9 | 20.9 | CC(=O)N1CCC[C@H]1C#CC[N+](C)(C)C
29.3 | 37.08 | 1 | 0.5 | 18.7 | 28.5 | 1.1 | 1.2 | 25.2 |  | CN(C)CC#C[C@H]1CCCN1.Cl.Cl
22.6 | 2.55 | 1.5 | 1.9 |  | 15.5 | 7.5 | 11 | 2.06 | 4.96 | CC(=O)N1CCC[C@H]1C#CCN1CCCC1.Cl
175 | 15.5 | 3.4 | 3.2 |  | 51.7 | 1.3 | 4.4 | 40 | 48.9 | CC(=O)N1CCC[C@H]1C#CCN(C)C
1.07 | 0.44 | 0.9 | 0.8 | 0.36 | 1.23 | 8.8 | 7.6 | 0.14 |  | Cl.O=C(N1CCC[C@@H]1C#CCN1CCCC1)C(F)(F)F
5.75 | 1.44 | 1.3 | 0.4 | 0.62 | 4.42 | 3 | 3.9 | 1.48 |  | COC(=O)N1CCC[C@H]1C#CCN1CCCC1
1.96 | 0.22 | 1.5 | 3 | 0.66 | 1.32 | 3.1 | 4.7 | 0.42 |  | CC(C)(C)OC(=O)N1CCC[C@@H]1C#CCN1CCCC1
3.12 | 3.35 | 1 | 0.7 | 2.39 | 3.26 | 2.7 | 2.5 | 1.18 |  | O=CN1CCC[C@@H]1C#CCN1CCCC1
